In ChEMBL document CHEMBL1129431, “Derivatives of (R)- and (S)-5-fluoro-8-hydroxy-2-(dipropylamino)tetralin: synthesis and interactions with 5-HT1A receptors” (J Med Chem, 1996) one finds response, % of control and Ki data, which are given here for six compounds.

Experiment [1] has as its target T1, 5-hydroxytryptamine receptor 1A (Rattus norvegicus) (UniProt P19327).
T1 sequence (whole entry): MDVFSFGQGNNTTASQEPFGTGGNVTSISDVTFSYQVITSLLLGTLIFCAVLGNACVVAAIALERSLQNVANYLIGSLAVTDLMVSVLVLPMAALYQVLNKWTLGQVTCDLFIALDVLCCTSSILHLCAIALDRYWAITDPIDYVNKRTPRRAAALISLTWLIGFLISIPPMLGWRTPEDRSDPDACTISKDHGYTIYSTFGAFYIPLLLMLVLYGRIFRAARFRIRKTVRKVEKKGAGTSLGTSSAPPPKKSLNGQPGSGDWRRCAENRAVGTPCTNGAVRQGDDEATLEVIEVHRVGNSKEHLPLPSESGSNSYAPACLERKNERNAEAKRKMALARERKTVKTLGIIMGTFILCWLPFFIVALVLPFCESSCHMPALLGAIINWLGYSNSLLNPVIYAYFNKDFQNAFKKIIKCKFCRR
As to the kind of experiment: Effect on 5-hydroxytryptamine 1A receptor mediated inhibition of VIP-stimulated cAMP production at dose of 1 uM+ 50 uM 5-HT. The following applies: values are per cent of control. Type of experiment: functional. The method, boiled down: (§1)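 GH4ZD10 cells expressing rat 5-HT1A receptors, detached with EDTA-supplemented Ca/Mg-free EBSS and resuspended in Ham's F10 with 0.01% ascorbic acid and 0.1 mM IBMX. Preincubated 1 h at 37 °C, then 0.8-1.5×10^6 cells/mL incubated 20 min at 37 °C with VIP (39 nM final) plus compounds. Duplicate samples stopped by boiling. cAMP measured in triplicate by protein-binding assay. Results are given as % of the VIP-stimulated response.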

Experiment [2] concerns the target T1, 5-hydroxytryptamine receptor 1A (Rattus norvegicus). As to the kind of experiment: Effect on 5-hydroxytryptamine 1A receptor mediated inhibition of VIP-stimulated cAMP production at dose of 0.1 uM + 1 uM 5-HT. Conditions: values are per cent of control. Type of experiment: functional. The method, boiled down: (§2)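 GH4ZD10 cells expressing rat 5-HT1A receptors were detached with EBSS plus 1 mM EDTA and resuspended to ~1×10^7 cells/mL in Ham's F10 with 0.01% ascorbic acid and 0.1 mM IBMX. After 1 h preincubation at 37 °C they were diluted to 0.8-1.5×10^6 cells/mL, then incubated 20 min at 37 °C with VIP (39 nM final) plus compound, alone or with 5-HT, in duplicate. The reaction was stopped by boiling. cAMP was measured in triplicate by protein-binding assay and expressed as % of the VIP-stimulated response.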
Background: cAMP levels reflect the balance of adenylyl cyclase and phosphodiesterase activity.

Experiment [3] shares this target. As to the kind of experiment: Effect on 5-hydroxytryptamine 1A receptor mediated inhibition of VIP-stimulated cAMP production at dose of 1 uM. In kind it is functional. The following applies: values are per cent of control. In a few lines:
as §2

Experiment [4] shares this target. The following applies: 0.05 uM.
For experiment [5] the target is unchanged. Briefly: Effect on 5-hydroxytryptamine 1A receptor mediated inhibition of VIP-stimulated cAMP production at dose of 50 uM. Type of experiment: functional. Conditions: values are per cent of control. The method, boiled down:
as §1

The target in experiment [6] is T2, 5-hydroxytryptamine receptor 1A (Rattus norvegicus, UniProt P19327).
T2 sequence (P19327 whole entry): T1 sequence (whole entry)
As to the kind of experiment: Binding affinity against rat hippocampal 5-hydroxytryptamine 1A (5-HT1A) receptor determined using [3H]8-OH-DPAT as radioligand. Type of experiment: tissue-based, Hippocampus.

Experiment [7] concerns the target T1, 5-hydroxytryptamine receptor 1A (Rattus norvegicus). Briefly: Effect against 5-hydroxytryptamine 1A receptor mediated inhibition of VIP-stimulated cAMP production at 0.1 uM dose. Type of experiment: functional. The following applies: values are per cent of control. The method, boiled down: as §2
Experiment [8] shares this target. Briefly: Effect on 5-hydroxytryptamine 1A receptor mediated inhibition of VIP-stimulated cAMP production at dose of 10 uM. The following applies: values are per cent of control. In kind it is functional. The method, boiled down: as §2
The target is the same in experiment [9]. As to the kind of experiment: (§3) Effect on 5-hydroxytryptamine 1A receptor mediated inhibition of VIP-stimulated cAMP production at dose of 0.1 uM + 10 uM 5-HT. Type of experiment: functional. Conditions: values are per cent of control. The method, boiled down: as §2
Experiment [10] shares this target. Briefly: Effect on 5-hydroxytryptamine 1A receptor mediated inhibition of VIP-stimulated cAMP production at dose of 30 uM. In kind it is functional. Conditions: values are per cent of control. In a few lines:
as §2

For experiment [11] the target is unchanged. Described as §3. Type of experiment: functional. The following applies: values are per cent of control. The method, boiled down: as §1
This is another data set of the same source.

Experiment [12] has the same target. As to the kind of experiment: Effect on 5-hydroxytryptamine 1A receptor mediated inhibition of VIP-stimulated cAMP production at dose of 1 uM+ 1 uM 5-HT. In kind it is functional. Conditions: values are per cent of control. In a few lines:
as §1

The target is the same in experiment [13]. Briefly: Effect on 5-hydroxytryptamine 1A receptor mediated inhibition of VIP-stimulated cAMP production at dose of 0.1 uM + 0.1 uM 5-HT. In kind it is functional. The following applies: values are per cent of control. The method, boiled down:
as §1

Experiment [14] has the same target. Briefly: Effect on 5-hydroxytryptamine 1A receptor mediated inhibition of VIP-stimulated cAMP production at dose of 0+ 1 uM 5-HT. The following applies: values are per cent of control. In kind it is functional. The method, boiled down: as §1
For experiment [15] the target is unchanged. The following applies: 1 uM.
The target is the same in experiment [16]. Briefly: Effect on 5-hydroxytryptamine 1A receptor mediated inhibition of VIP-stimulated cAMP production at dose of 1 uM+ 10 uM 5-HT. The following applies: values are per cent of control. Type of experiment: functional. The method, boiled down: as §2
Experiment [17] has the same target. As to the kind of experiment: Effect on 5-hydroxytryptamine 1A receptor mediated inhibition of VIP-stimulated cAMP production at dose of 1 uM+ 0.1 uM 5-HT. Type of experiment: functional. Conditions: values are per cent of control. The method, boiled down: as §1
Experiment [18] shares this target. As to the kind of experiment: Effect on 5-hydroxytryptamine 1A receptor mediated inhibition of VIP-stimulated cAMP production at dose of 50 uM+ 50 uM 5-HT. The following applies: values are per cent of control. Type of experiment: functional. The method, boiled down: as §1
Experiment [19] shares this target. Briefly: Effect on 5-hydroxytryptamine 1A receptor mediated inhibition of VIP-stimulated cAMP production at dose of 10 uM+ 10 uM 5-HT. Conditions: values are per cent of control. In kind it is functional. The method, boiled down:
as §1

For experiment [20] the target is unchanged. As to the kind of experiment: Effect on 5-hydroxytryptamine 1A receptor mediated inhibition of VIP-stimulated cAMP production at dose of 0.05 uM. The following applies: values are per cent of control. In kind it is functional. The method, boiled down:
as §1

Values joined by “and” are separate entries in the source; they are usually repeats but may differ in a detail not shown here. Equal entries are not always repeated.

`CCCN(CCCCN1C(=O)CC2(CCCC2)CC1=O)[C@H]1CCc2c(F)ccc(OC)c2C1`: the response, % of control amounted to 41% in experiment [1]; 50% in experiment [2]; 79% in experiment [3]; 87% in [4]; 39% in [5]. This compound had a Ki in experiment [6] of 4.9 nM.

With `CCCN(CCC)[C@@H]1CCc2c(F)ccc(-c3ccco3)c2C1`, the response, % of control was 106% and 98% in experiment [7]; 84% in experiment [8]; 61% in experiment [9]; 60% in experiment [2]; 97% in experiment [3]; 79% in [10].

For `CCCN(CCCCN1C(=O)CC2(CCCC2)CC1=O)[C@@H]1CCc2c(F)ccc(-c3ccco3)c2C1`, the response, % of control worked out at 54% in experiment [11]; 60% in experiment [12]; 57% in experiment [13]; 60% in [3]; 62% in [14]. The same compound showed a Ki in [6] of 1.1 nM.

Turning to `CCCN(CCC)[C@H]1CCc2c(F)ccc(O)c2C1`, the response, % of control in experiment [15] was found to be 100%; in [7], 94%; in experiment [8], 100%; in experiment [2] it was 57%. The Ki in [6] amounted to 24.8 nM.

With `CCCN(CCCCN1C(=O)CC2(CCCC2)CC1=O)[C@H]1CCc2c(F)ccc(-c3ccco3)c2C1`, the response, % of control in experiment [16] is 68%; in [17], 58% and 66%; in experiment [2] it was 62%. In experiment [6], this compound yielded a Ki of 7.5 nM.

As for `CCCN(CCCCN1C(=O)CC2(CCCC2)CC1=O)[C@H]1CCc2c(F)ccc(C(C)=O)c2C1`, the response, % of control in experiment [18] is 91%; in experiment [12], 91%; in experiment [8], 109%; in experiment [19], 102%; in [20], 104%; in [2] it was 70%. Further, the response, % of control in experiment [3] was 97%; in [5], 93%. In experiment [6], this compound showed a Ki of 13.9 nM.

For orientation: Ki means a dissociation constant, usually derived from enzyme kinetics or from competition with a known ligand.
